According to ChEMBL document CHEMBL4196220, “Synthesis and Discovery of Arylpiperidinylquinazolines: New Inhibitors of the Vesicular Monoamine Transporter” (J Med Chem, 2018):
Activity calls are given as the source filed them. The calls are words filed in the database; no cut-off is given here.

Legend:
[1] = target: Sodium-dependent dopamine transporter (Homo sapiens, UniProt Q01959); test: Displacement of [125I]RTI-55 from human DAT expressed in HEK293 cell membranes
Method in brief: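 Total particulate membranes from HEK-293 cells stably expressing hDAT, with [125I]RTI-55 at 40−60 pM. Nonspecific binding defined with 5 μM mazindol.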

[2] = target: T1, Synaptic vesicular amine transporter (Homo sapiens, UniProt Q05940); test: Displacement of [3H]reserpine from human VMAT2 expressed in HEK293 cell membranes incubated for 60 mins by scintillation counting method
[3] = target: T1, Synaptic vesicular amine transporter; test: Inhibition of human VMAT2 expressed in HEK293 cell membranes assessed as reduction in [3H[-5HT uptake pre-incubated for 10 mins before [3H[-5HT addition and measured after 6 mins; type: cell-based
Method in brief: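 Vesicular membranes from HEK-hVMAT2 cells: differential centrifugation, osmotic shock, then resuspension in uptake buffer (tartrate/Tris/KCl/MgSO4, ascorbate, tropolone, pargyline, pH 7.4, 2 mM MgATP). Drug preincubation 10 min at 30 °C. Stopped by filtration. Duplicate wells, IC50.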

[4] = target: T1, Synaptic vesicular amine transporter; test: Displacement of [3H]DHTB from human VMAT2 expressed in HEK293 cell membranes incubated for 90 mins by microbeta scintillation counting method
Method in brief: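 Tris buffer without ATP, 90 min at room temperature. Nonspecific binding defined with 2 μM DHTB. Filtermat filtration and microBeta counting. Test compounds 1 nM–10 μM.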

[5] = target: 5-hydroxytryptamine receptor 2A (Homo sapiens, UniProt P28223); test: biochemical; type: cell-based, HEK293
[6] = target: T1, Synaptic vesicular amine transporter; test: Displacement of [3H](+)-syn-Ethyl 1-(2-(2,4-Dioxo-1,2-dihydroquinazolin-3(4H)-yl)ethyl)-4-(4-fluorophenyl)piperidine-3-carboxylate from human VMAT2 expressed in HEK293 cell membranes incubated for 60 mins by scintillation counting method
Method in brief: (§1)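 Membranes from confluent HEK-293 cells stably expressing human VMAT2, prepared by osmotic shock and restored with Tris/K tartrate/MgSO4. About 50−75 μg protein per assay with [3H](+)-5b at 50−100 nM final. Incubated 60 min at 4 °C in the dark. Filtration, then beta counting.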

[7] = target: T2, 5-hydroxytryptamine receptor 1A (Homo sapiens) (UniProt P08908); test: Binding affinity to 5HT1A receptor (unknown origin)
T2 sequence (whole entry): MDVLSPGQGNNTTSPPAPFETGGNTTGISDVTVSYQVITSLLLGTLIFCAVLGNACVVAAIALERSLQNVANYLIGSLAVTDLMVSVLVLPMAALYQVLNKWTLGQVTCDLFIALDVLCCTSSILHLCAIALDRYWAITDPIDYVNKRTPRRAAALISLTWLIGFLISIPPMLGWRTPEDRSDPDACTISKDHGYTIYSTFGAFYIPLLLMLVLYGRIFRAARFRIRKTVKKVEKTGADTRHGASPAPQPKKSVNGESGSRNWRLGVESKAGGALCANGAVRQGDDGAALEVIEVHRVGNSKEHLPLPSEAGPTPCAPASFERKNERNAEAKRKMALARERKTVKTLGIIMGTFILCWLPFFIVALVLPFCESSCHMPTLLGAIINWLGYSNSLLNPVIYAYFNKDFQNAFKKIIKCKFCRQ

[8] = target: Synaptic vesicular amine transporter (Mus musculus, UniProt Q8BRU6); test: Inhibition of VMAT2 in C57Bl/6J mouse striatal membranes assessed as reduction in [3H[-5HT uptake pre-incubated for 10 mins before [3H[-5HT addition and measured after 8 mins; type: cell membranes, Striatum, Membrane
HEK293 [9] = test: Cytotoxicity in HEK293 cells expressing human VMAT2 assessed as reduction in cell viability at 10 uM incubated for 24 hrs by MTT assay; type: cell-based; settings: hek293, 24 h
Method in brief: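 HEK-VMAT2 cells plated at 5 × 10^4 per well. Drugs added on day 2 to triplicate wells, all with 0.1% DMSO, for 24 h. MTT reagent then 2 h at 37 °C, solvent added, read at 590 nm. Values normalized to control cells. One-way ANOVA with post hoc test.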

[10] = target: T1, Synaptic vesicular amine transporter; test: Binding affinity to human VMAT2 expressed in HEK293 cell membranes in presence of 2 mM Mg-ATP by scintillation counting method; settings: tested as the 3H-labelled form; method in brief: as §1
[11] = target: T1, Synaptic vesicular amine transporter; test: Binding affinity to human VMAT2 expressed in HEK293 cell membranes by scintillation counting method based saturation binding assay
Method in brief: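 Saturation binding on HEK-VMAT2 membranes, with duplicate points mixing labeled and unlabeled ligand. [3H](+)-5b: 5–600 nM, 60 min at 4 °C in the dark, buffer with 2 mM MgATP. 3−4 independent experiments.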

[12] = target: T1, Synaptic vesicular amine transporter; test: Binding affinity to human VMAT2 expressed in HEK293 cell membranes assessed as half life at 24 to 28 nM in presence of 2 mM Mg-ATP by scintillation counting method; settings: tested as the 3H-labelled form
Method in brief: (§2)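 Kinetics for the [3H](+)-5b site on HEK-293 membranes expressing human VMAT2, run with 2 mM Mg-ATP. Excess unlabeled ligand of the same kind was used. Association at a single radioligand concentration was fitted as one-phase exponential association to give kobs.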

[13] = target: T1, Synaptic vesicular amine transporter; test: Binding affinity to human VMAT2 expressed in HEK293 cell membranes assessed as observed associate rate constant at 24 to 28 nM in presence of 2 mM Mg-ATP by scintillation counting method; settings: tested as the 3H-labelled form; method in brief: as §2
[14] = target: Sodium-dependent serotonin transporter (Homo sapiens, UniProt P31645); test: Displacement of [125I]RTI-55 from human SERT expressed in HEK293 cell membranes
[15] = target: Sodium-dependent noradrenaline transporter (Homo sapiens, UniProt P23975); test: Displacement of [125I]RTI-55 from human NET expressed in HEK293 cell membranes
HEK293 [16] = test: Cytotoxicity in HEK293 cells expressing human VMAT2 assessed as reduction in cell viability at 3 uM incubated for 24 hrs by MTT assay; type: cell-based; settings: hek293, 24 h
Method in brief: (§3)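 HEK-293 cells stably expressing human VMAT2, seeded at 5 × 10^4 cells/well in DMEM with 10% FetalClone, penicillin/streptomycin and G418. On day 2, compound in DMEM was added to triplicate wells, with 0.1% DMSO in all conditions, for 24 h. MTT reagent was then added for 2 h at 37 °C, followed by solvent. Absorbance read at 590 nm, normalized to control cells, and analyzed by one-way ANOVA with Dunnett's test.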

HEK293 [17] = test: Cytotoxicity in HEK293 cells expressing human VMAT2 assessed as reduction in cell viability at 1 uM incubated for 24 hrs by MTT assay; type: cell-based; settings: hek293, 24 h; method in brief: as §3

Sequence of 5-hydroxytryptamine receptor 2A (P28223 whole entry): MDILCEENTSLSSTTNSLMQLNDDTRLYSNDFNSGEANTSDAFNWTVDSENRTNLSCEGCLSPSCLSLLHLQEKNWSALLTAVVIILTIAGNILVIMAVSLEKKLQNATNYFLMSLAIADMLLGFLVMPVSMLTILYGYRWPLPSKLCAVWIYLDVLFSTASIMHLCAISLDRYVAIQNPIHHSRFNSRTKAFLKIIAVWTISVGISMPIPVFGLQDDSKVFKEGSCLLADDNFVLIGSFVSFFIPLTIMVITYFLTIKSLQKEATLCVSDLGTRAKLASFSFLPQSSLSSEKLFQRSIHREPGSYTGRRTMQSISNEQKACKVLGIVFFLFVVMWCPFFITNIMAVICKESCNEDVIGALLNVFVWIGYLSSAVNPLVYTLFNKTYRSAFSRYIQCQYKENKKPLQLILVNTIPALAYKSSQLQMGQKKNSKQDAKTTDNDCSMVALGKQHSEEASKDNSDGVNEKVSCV
Sequence of Synaptic vesicular amine transporter (Mus musculus, UniProt Q8BRU6) (Q8BRU6 whole entry): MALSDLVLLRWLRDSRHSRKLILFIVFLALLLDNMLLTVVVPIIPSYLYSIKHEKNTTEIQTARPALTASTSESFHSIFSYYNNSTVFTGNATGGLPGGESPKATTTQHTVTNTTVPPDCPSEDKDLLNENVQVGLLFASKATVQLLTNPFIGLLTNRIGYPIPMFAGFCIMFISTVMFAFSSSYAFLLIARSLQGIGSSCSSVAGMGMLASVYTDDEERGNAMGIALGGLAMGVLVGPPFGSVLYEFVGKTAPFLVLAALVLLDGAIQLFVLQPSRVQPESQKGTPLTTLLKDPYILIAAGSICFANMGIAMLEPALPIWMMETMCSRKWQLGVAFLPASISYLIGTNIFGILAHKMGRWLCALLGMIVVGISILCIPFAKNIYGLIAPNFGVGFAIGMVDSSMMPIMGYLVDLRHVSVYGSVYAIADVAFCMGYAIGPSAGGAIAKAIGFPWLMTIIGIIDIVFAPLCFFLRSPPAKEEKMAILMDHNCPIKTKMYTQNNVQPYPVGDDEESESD
T1 sequence (Q05940 whole entry): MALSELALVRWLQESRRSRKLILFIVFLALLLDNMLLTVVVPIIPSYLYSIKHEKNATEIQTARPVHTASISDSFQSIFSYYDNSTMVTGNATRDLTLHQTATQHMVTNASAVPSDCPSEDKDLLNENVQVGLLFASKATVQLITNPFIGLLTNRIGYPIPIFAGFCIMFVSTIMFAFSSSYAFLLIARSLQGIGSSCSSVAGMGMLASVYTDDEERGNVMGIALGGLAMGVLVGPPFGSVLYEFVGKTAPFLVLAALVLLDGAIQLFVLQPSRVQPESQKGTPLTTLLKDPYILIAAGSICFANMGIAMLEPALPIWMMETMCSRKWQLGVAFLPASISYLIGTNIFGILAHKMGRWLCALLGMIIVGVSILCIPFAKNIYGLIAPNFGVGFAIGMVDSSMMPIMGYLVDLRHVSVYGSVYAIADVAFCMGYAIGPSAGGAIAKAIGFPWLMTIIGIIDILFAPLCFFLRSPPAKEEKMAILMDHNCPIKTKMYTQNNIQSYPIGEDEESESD
Sequence of Sodium-dependent dopamine transporter (Q01959 whole entry): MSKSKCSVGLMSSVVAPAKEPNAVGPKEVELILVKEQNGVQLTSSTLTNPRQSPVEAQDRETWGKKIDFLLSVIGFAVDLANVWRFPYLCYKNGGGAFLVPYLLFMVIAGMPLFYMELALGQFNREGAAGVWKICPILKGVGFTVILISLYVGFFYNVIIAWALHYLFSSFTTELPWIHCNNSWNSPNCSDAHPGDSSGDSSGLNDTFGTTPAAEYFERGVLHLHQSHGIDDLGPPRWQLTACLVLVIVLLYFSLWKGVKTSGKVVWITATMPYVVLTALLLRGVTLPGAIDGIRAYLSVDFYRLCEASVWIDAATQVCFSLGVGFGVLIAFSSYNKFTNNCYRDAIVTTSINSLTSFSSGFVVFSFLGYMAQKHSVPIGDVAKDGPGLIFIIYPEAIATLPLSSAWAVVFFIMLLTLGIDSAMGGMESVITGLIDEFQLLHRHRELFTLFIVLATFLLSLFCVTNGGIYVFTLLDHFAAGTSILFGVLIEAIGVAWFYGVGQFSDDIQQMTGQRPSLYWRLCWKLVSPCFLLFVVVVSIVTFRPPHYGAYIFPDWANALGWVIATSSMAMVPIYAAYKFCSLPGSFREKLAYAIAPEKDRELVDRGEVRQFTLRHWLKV
Sequence of Sodium-dependent noradrenaline transporter (P23975 whole entry): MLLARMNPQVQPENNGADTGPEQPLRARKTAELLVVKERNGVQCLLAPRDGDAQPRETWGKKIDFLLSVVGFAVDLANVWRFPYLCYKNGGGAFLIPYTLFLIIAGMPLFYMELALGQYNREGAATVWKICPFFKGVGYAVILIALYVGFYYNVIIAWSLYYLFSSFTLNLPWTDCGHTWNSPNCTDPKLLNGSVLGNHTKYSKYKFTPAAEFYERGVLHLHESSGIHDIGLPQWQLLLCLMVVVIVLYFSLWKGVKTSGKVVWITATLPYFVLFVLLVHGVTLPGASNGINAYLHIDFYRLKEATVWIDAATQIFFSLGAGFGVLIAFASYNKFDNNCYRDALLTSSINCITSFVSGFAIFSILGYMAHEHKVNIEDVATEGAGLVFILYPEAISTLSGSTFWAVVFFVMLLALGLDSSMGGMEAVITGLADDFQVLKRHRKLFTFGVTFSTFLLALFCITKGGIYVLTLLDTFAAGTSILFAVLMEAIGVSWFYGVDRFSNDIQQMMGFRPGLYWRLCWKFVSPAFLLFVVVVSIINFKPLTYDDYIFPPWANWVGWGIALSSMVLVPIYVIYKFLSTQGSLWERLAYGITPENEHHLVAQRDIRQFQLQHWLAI
Sequence of Sodium-dependent serotonin transporter (P31645 whole entry): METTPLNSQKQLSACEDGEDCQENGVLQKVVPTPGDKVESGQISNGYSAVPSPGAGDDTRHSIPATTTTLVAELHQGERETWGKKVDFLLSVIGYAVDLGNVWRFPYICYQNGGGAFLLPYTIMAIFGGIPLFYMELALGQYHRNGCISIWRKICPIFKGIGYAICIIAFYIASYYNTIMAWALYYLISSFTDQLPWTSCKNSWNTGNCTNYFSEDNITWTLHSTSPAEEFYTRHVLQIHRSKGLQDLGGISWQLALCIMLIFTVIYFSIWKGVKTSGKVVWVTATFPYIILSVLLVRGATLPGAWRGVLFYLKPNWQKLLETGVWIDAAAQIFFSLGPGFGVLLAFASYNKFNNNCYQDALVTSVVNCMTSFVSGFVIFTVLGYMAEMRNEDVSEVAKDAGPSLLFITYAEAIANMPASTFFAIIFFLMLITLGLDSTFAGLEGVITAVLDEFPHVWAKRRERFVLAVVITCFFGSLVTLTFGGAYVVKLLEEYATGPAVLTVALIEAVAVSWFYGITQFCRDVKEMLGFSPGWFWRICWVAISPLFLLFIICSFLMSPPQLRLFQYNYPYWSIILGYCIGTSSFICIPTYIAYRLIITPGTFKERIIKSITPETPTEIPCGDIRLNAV

SMILES	Ki [1] [nM]	Ki [2] [nM]	IC50 [3] [nM]	Ki [4] [nM]	Ki [5] [nM]	Ki [6] [nM]	Activity [7]	IC50 [8] [nM]	Activity (HEK293 [9])	also measured
CCOC(=O)[C@@H]1CN(CCn2c(=O)[nH]c3ccccc3c2=O)CC[C@@H]1c1ccc(C(F)(F)F)cc1 (racemic)	> 10000	> 10000	2900	> 10000	> 10000	720	inactive	–	–	–
CCOC(=O)[C@@H]1CN(CCn2c(=O)[nH]c3ccccc3c2=O)CC[C@@H]1c1cccc(C(F)(F)F)c1 (racemic)	> 10000	990	125	> 10000	> 10000	350	inactive	12.8	Non-Toxic	–
CCOC(=O)[C@H]1CN(CCn2c(=O)[nH]c3ccccc3c2=O)CC[C@H]1c1ccc(F)cc1	–	–	–	–	–	–	–	–	–	fold change (FC) [10]: 15; Bmax ([11]; tested as the 3H-labelled form): 13.5 pmol/mg; T1/2 [12]: < 1 min; K [13]: 0.051
CCC1(O)CC2c3cc(OC)c(OC)cc3CCN2CC1CC(C)C (stereo unspecified)	–	83	154	64	> 10000	1930	–	49.6	Non-Toxic	–
O=C(c1ccc(F)cc1)C1CCN(CCn2c(=O)[nH]c3ccccc3c2=O)CC1 [KETANSERIN]	–	353	180	77	–	1190	–	100	Non-Toxic	–
CCOC(=O)[C@@H]1CN(CCn2c(=O)[nH]c3ccccc3c2=O)CC[C@@H]1c1ccc(C)cc1 (racemic)	7300	> 10000	2700	> 9100	> 10000	452	inactive	–	–	–
CCOC(=O)[C@@H]1CN(CCn2c(=O)[nH]c3ccccc3c2=O)CC[C@@H]1c1cccs1 (racemic)	> 7100	450	101	6160	> 9300	900	inactive	31.5	Non-Toxic	–
CCOC(=O)C1CN(CCn2c(=O)[nH]c3ccccc3c2=O)CCC1c1ccc(F)cc1 (single isomer, unassigned; (+)) [listing 1 of 2 here]	2440	–	–	–	> 10000	–	–	3.39	Non-Toxic	Ki [14]: > 10000 nM; Ki [15]: > 10000 nM
CCOC(=O)[C@@H]1CN(CCn2c(=O)[nH]c3ccccc3c2=O)CC[C@@H]1c1ccc(F)cc1 (racemic)	4170	–	–	–	2380	–	inactive	3.46	Non-Toxic	–
CCOC(=O)[C@@H]1CN(CCn2c(=O)[nH]c3ccccc3c2=O)CC[C@@H]1c1ccccc1 (racemic)	1610	70	19.7	> 7700	> 10000	287	inactive	9.1	Non-Toxic	–
CCOC(=O)[C@@H]1CN(CCn2c(=O)[nH]c3ccccc3c2=O)CC[C@@H]1c1ccc(N(C)C)cc1 (racemic)	> 10000	> 10000	5800	> 10000	> 10000	1960	inactive	–	–	–
CCOC(=O)C1CN(CCn2c(=O)[nH]c3ccccc3c2=O)CCC1c1ccc(F)cc1 (single isomer, unassigned; (-)) [listing 1 of 2 here]	–	–	–	–	–	–	inactive	–	–	–
CCOC(=O)[C@@H]1CN(CCn2c(=O)[nH]c3ccccc3c2=O)CC[C@@H]1c1cccc2c1OCCO2 (racemic)	> 10000	–	–	–	> 10000	–	inactive	–	–	–
CCOC(=O)C1CN(CCn2c(=O)[nH]c3ccccc3c2=O)CCC1c1ccc(F)cc1 (single isomer, unassigned; (-)) [listing 2 of 2 here]	9900	–	–	–	–	–	–	6.6	–	Ki ([5]; hek293): > 10000 nM
COc1cc2c(cc1OC)C1CC(O)C(CC(C)C)CN1CC2 (stereo unspecified)	–	–	–	–	6.7	–	–	19.8	Non-Toxic	Bmax [11]: 41.2 pmol/mg
CCOC(=O)C1CN(CCn2c(=O)[nH]c3ccccc3c2=O)CCC1c1ccc(F)cc1 (single isomer, unassigned; (+)) [listing 2 of 2 here]	–	–	–	–	–	–	inactive	–	–	–
CNC(C)Cc1ccccc1 (stereo unspecified)	–	6400	3620	346000	101000	24500	–	2740	Non-Toxic	–
CCOC(=O)[C@@H]1CN(CCn2c(=O)[nH]c3ccccc3c2=O)CC[C@@H]1c1ccc(-c2ccccc2)cc1 (racemic)	> 10000	> 10000	> 10000	> 10000	> 10000	3770	inactive	–	–	–
CCOC(=O)[C@@H]1CN(CCn2c(=O)[nH]c3ccccc3c2=O)CC[C@H]1c1ccc(F)cc1 (racemic)	> 9300	–	–	–	37.3	–	inactive	24.7	Non-Toxic	–
CN[C@@H]1C[C@H]2O[C@@](C)([C@@H]1OC)n1c3ccccc3c3c4c(c5c6ccccc6n2c5c31)C(=O)NC4 [STAUROSPORINE]	–	–	–	–	–	–	–	–	–	Activity (HEK293 [16]): 60%; Activity (HEK293 [17]): 45%
CCOC(=O)c1ccc([C@H]2CCN(CCn3c(=O)[nH]c4ccccc4c3=O)C[C@H]2C(=O)OCC)cc1 (racemic)	> 10000	–	–	–	> 10000	–	inactive	–	–	–
CN1[C@@H](CC(=O)c2ccccc2)CCC[C@H]1C[C@H](O)c1ccccc1 [LOBELINE]	–	1840	4200	> 10000	7400	1950	–	381	–	–
COC(=O)[C@H]1[C@H]2C[C@@H]3c4[nH]c5cc(OC)ccc5c4CCN3C[C@H]2C[C@@H](OC(=O)c2cc(OC)c(OC)c(OC)c2)[C@@H]1OC [RESERPINE]	–	–	–	–	–	–	–	1.79	–	Bmax [11]: 0.942 pmol/mg; Activity (HEK293 [17]): Non-Toxic
